Read-outs that look alike come from different tables or passages of the source.
Tests used:
human hepatic L02 cells = experiment: Antiproliferative activity, SRB assay, L02; type: cell-based
Outline: (§1)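 Cells seeded at 5×10^4/well and grown 24 h, then exposed to test compound (DMSO stock) for 24 h or 48 h. Processed by standard SRB method with absorbance at 540 nm. IC50 from log plot of percent of control vs concentration. HepG2 kept in RPMI 1640; L02 and WI38 in DMEM; all with 10% FBS, 1% penicillin–streptomycin, 37 °C, 5% CO2. TI = IC50 normal cells / IC50 HepG2.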

[1] = tested on: energized hepatic mitochondria (mPTP opening); experiment: Mitochondrial swelling; type: biochemical, rat; details: Fig. 5B; for induction of mitochondrial swelling at 10 μmol/L: 10 μmol/L alone
Outline: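 Energized rat hepatic mitochondria (1 mg/mL) in sucrose/HEPES/glutamate/malate medium, pH 7.4. Swelling followed as apparent A540 change after adding test compound (concentration series; 10 μmol/L alone or with Ca2+ 0.1 μmol/L). CsA 1 μmol/L added to suspensions containing 20 μmol/L compound. […]; mean±SEM of three independent experiments.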

[2] = tested on: human hepatoma HepG2 cells; experiment: Antiproliferative activity, SRB assay, HepG2; type: cell-based; details: for TI 24 h / TI 48 h: TI=IC50 L02 normal cell/IC50 HepG2 cancer cell
Outline: as §1

[3] = tested on: diploid human WI38 fibroblasts; experiment: Antiproliferative activity, SRB assay, WI38; type: cell-based
Outline: as §1

CAT = target: T1, CAT (Rattus norvegicus, UniProt P04762); experiment: Mitochondrial CAT activity; type: biochemical; details: 10 μmol/L, 15 and 30 min
T1 sequence (P04762 1-527): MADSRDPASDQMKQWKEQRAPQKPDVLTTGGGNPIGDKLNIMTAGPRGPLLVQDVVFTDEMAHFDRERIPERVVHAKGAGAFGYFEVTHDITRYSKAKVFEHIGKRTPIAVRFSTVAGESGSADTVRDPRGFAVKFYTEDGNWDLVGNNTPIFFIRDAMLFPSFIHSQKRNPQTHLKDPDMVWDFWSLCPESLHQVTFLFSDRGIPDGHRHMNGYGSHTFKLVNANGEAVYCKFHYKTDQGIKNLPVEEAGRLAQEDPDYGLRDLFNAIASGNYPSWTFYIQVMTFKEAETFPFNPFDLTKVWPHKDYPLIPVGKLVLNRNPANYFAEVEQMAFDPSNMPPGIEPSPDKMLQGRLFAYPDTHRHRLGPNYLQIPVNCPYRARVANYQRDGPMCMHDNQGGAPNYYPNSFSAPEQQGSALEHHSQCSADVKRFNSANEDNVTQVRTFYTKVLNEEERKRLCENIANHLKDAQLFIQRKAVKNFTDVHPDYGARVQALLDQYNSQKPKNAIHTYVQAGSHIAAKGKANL
Outline: (§2)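 Energized liver mitochondria from male Wistar rats incubated with test compound (10 μmol/L) for 15 or 30 min. Then sonicated in 5 s pulses for 5 cycles. SOD, GSH-Px and CAT activities measured with commercial kits per instructions. Mean±SEM of three independent experiments.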

[4] = tested on: H2O2 production in energized hepatic mitochondria; experiment: Mitochondrial H2O2 production; type: biochemical, rat; details: DCFDA, Fig. 2B
Outline: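 DCFDA (8 μmol/L) added to energized rat hepatic mitochondria (1 mg/mL) in standard medium (sucrose 250, HEPES 10, glutamate 10, malate 5 mmol/L; pH 7.4). Test compound added; incubated 15 or 30 min in the dark at 25 °C. Fluorescence ex 485/em 521 nm, expressed as percent of control. Mean±SEM, three independent experiments.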

[5] = tested on: cyt c release from energized mitochondria; experiment: Cyt c release from mitochondria; type: biochemical, rat; details: Fig. 7D
GSH-Px = experiment: Mitochondrial GSH-Px activity; type: biochemical, rat; details: 10 μmol/L, 15 and 30 min
Outline: as §2

[6] = tested on: lipid peroxidation in the energized hepatic mitochondria; experiment: Mitochondrial lipid peroxidation induced by FeCl2/ascorbate; type: biochemical, rat; details: for inhibition of lipid peroxidation at 6 μmol/L: Fig. 1B
Outline: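 Rat liver mitochondria (1 mg/mL, standard medium pH 7.4) with test compound (6 μmol/L). Peroxidation started with FeCl2 20 μmol/L/ascorbate 100 μmol/L and run 30 min. TCA-TBA-HCl stock plus 0.02% BHT added, then heated 15 min in a hot-water bath, cooled and centrifuged. A532 read; MDA calculated with ε532=1.5×10^5 mol/(L·cm). Three independent experiments.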

mitochondrial SOD = experiment: Mitochondrial SOD activity; type: biochemical, rat; details: 10 μmol/L, 15 and 30 min
Outline: as §2

Structure (SMILES): CCCC[P+](c1ccccc1)(c1ccccc1)c1ccccc1 [ButylTPP]
- IC50 (human hepatic L02 cells; read-out: IC50 L02 24 h, L02, 24 h, SRB): 121 ± 9.97 µM
- IC50 (human hepatic L02 cells; read-out: IC50 L02 48 h, L02, 48 h, SRB): 71.4 ± 6.64 µM
- induction of mitochondrial swelling at 10 μmol/L [1]: triggered swelling
- TI 24 h [2]: 4.76
- TI 48 h [2]: 5.58
- IC50 ([2]; read-out: IC50 HepG2 24 h, HepG2, 24 h, SRB): 25.4 ± 1.02 µM
- IC50 ([2]; read-out: IC50 HepG2 48 h, HepG2, 48 h, SRB): 12.8 ± 0.87 µM
- IC50 ([3]; read-out: IC50 WI38 24 h, WI38, 24 h, SRB): 179 ± 3.73 µM
- IC50 ([3]; read-out: IC50 WI38 48 h, WI38, 48 h, SRB): 88.5 ± 3.95 µM
- effect on CAT activity (CAT): did not alter
- effect on endogenous H2O2 levels at 10 μmol/L [4]: did not affect
- induction of cyt c release at 10 μmol/L [5]: had no effects
- effect on GSH-Px activity (GSH-Px): did not alter
- inhibition of lipid peroxidation at 6 μmol/L [6]: ineffective
- effect on SOD activity (mitochondrial SOD): did not alter

Structure (SMILES): O=C(O)/C=C/c1ccc(O)c(O)c1 [CaA, caffeic acid]
- IC50 (human hepatic L02 cells; Homo sapiens, L02, 24 h, read-out: IC50 L02 24 h): 403 ± 18.9 µM
- IC50 (human hepatic L02 cells; Homo sapiens, L02, 48 h, read-out: IC50 L02 48 h): 156 ± 8.83 µM
- mitochondrial swelling with Ca2+ ([1]; 10 μmol/L + 0.1 μmol/L Ca2+): failed to cause swelling
- induction of mitochondrial swelling at 10 μmol/L [1]: neither MitoCA nor CaA induced swelling
- IC50 ([2]; Homo sapiens, HepG2, 24 h, read-out: IC50 HepG2 24 h, HepG2, 24 h, SRB): 201 ± 3.88 µM
- IC50 ([2]; Homo sapiens, HepG2, 48 h, read-out: IC50 HepG2 48 h, HepG2, 48 h, SRB): 93 ± 1.35 µM
- TI 24 h [2]: 2.01
- TI 48 h [2]: 1.68
- IC50 ([3]; Homo sapiens, WI-38, 24 h, read-out: IC50 WI38 24 h): 281 ± 9.47 µM
- IC50 ([3]; Homo sapiens, WI-38, 48 h, read-out: IC50 WI38 48 h): 198 ± 7.78 µM
- induction of cyt c release at 10 μmol/L [5]: had no effects
- inhibition of lipid peroxidation at 6 μmol/L [6]: ineffective
- effect on lipid peroxidation, various concentrations ([6]; Fig. 1A): no effect

From article PMC5237706 (Acta Pharmaceutica Sinica. B, 2016)
